# Source: publication PMC3114641 (ACS medicinal chemistry letters, 2011)
# Where two headings read alike, the source gives them in different places.
# Legend:
# [1] = biological target: T1, chicken riboflavin binding protein (RfBP) (Gallus gallus, UniProt P02752); experiment: Isothermal titration calorimetry; conditions: ITC; for KD: KD = 1/KA
# T1 sequence (P02752 18-238): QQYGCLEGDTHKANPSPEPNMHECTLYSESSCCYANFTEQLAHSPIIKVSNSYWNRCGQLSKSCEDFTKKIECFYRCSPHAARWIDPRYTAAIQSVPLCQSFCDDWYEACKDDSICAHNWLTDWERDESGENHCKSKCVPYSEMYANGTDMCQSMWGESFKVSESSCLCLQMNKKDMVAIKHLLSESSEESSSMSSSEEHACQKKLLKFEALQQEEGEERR
# RfBP [2] = conditions: fluorescence quenching, cited from earlier work
# RfBP [3] = biological target: T2, RfBP (Gallus gallus, UniProt P02752); experiment: SPR solution competition: inhibition of RfBP adsorption to RF; format: binding, chicken
# T2 sequence (P02752 18-238): T1 sequence (P02752 18-238)
# RfBP [4] = biological target: T2, RfBP; experiment: SPR direct binding of RfBP to ligand 1 immobilized on CM5 sensor chip; set-up: species or system chicken
# How it was run: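 Chicken RfBP was injected at 33.0 to 3.70 μM in HBS-EP buffer (pH 7.4) over a CM5 chip with an immobilized riboflavin-linker conjugate. Sensorgrams were fitted globally to a 1:1 Langmuir model to give kon and koff, and KD was derived from these kinetics. KD was also obtained by Scatchard analysis of bound RfBP against RfBP concentration.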
# [5] = PBS pH 7.4, 25°C, calculated estimate
# [6] = PBS pH 7.4, 25°C, calculated estimate (Table 2)
# [7] = 0.1M NaAc pH 4.0, 25°C, calculated estimate
# [8] = 0.1M Phosphate pH 7.4, 25°C, calculated estimate
# [9] = 0.1M Tris pH 9.0, 25°C, calculated estimate
smiles,measurement,setting,value
"CN(C)CCCN1c2ccccc2Sc2ccc(Cl)cc21 [Chlorpromazine, chlorpromazine]",binding affinity towards the RfBP,[1],no binding affinity
same,KD,"[1]; PBS pH 7.4, 25°C",No Binding Observed
"Cc1cc2nc3c(=O)[nH]c(=O)nc-3n(C)c2cc1C [Lumiflavin, lumiflavin]",n (binding stoichiometry),"[1]; PBS pH 7.4, 25°C",1.08 ±0.07
same,ΔH,"[1]; PBS pH 7.4, 25°C",-11.5 ± 1.72 kcal/mol
same,ΔG,[1]; [5],-9.85 kcal/mol
same,ΔS,[1]; [6],−0.02 kJ mol^−1 K^−1
"OCCN1CCN(CCCN2c3ccccc3Sc3ccc(Cl)cc32)CC1 [Perphenazine, perphenazine]",binding affinity towards the RfBP,[1],no binding affinity
same,KD,"[1]; PBS pH 7.4, 25°C",No Binding Observed
"Cc1cc2nc3c(=O)[nH]c(=O)nc-3n(C[C@H](O)[C@H](O)[C@H](O)CO)c2cc1C [RF, riboflavin]",n (binding stoichiometry),"[1]; 0.1M NaAc pH 4.0, 25°C",0.70±0.04
same,ΔH,"[1]; 0.1M NaAc pH 4.0, 25°C",-24.07 ± 2.49 kcal/mol
same,ΔG,[1]; [7],-9.99 kcal/mol
same,ΔS,[1]; [7],-0.0478 kcal/mol
same,n (binding stoichiometry),"[1]; 0.1M Phosphate pH 7.4, 25°C",0.81±0.03
same,ΔH,"[1]; 0.1M Phosphate pH 7.4, 25°C",-19.6 ± 1.36 kcal/mol
same,ΔG,[1]; [8],-11.1 kcal/mol
same,ΔS,[1]; [8],-0.0287 kcal/mol
same,n (binding stoichiometry),"[1]; 0.1M Tris pH 9.0, 25°C",0.82±0.03
same,ΔH,"[1]; 0.1M Tris pH 9.0, 25°C",-23.7 ± 2.15 kcal/mol
same,ΔG,[1]; [9],-10.2 kcal/mol
same,ΔS,[1]; [9],-0.0454 kcal/mol
same,n (binding stoichiometry),"[1]; PBS pH 7.4, 25°C",0.78±0.02
same,ΔH,"[1]; PBS pH 7.4, 25°C",-21.8 ± 1.36 kcal/mol
same,ΔG,[1]; [5],-11.4 kcal/mol
same,ΔS,"[1]; PBS pH 7.4, 25°C, calculated estimate (Table 1)",-0.0359 kcal/mol
same,ΔS,[1]; [6],−0.15 kJ mol^−1 K^−1
same,Kd,RfBP [2]; 0.01M phosphate buffer,1.3 nM
same,Kd,RfBP [2]; 0.1 M phosphate buffer,2 nM
same,"inhibitory activity, fold more potent than N(3) derivative 1",RfBP [3]; SPR Ki comparison,approximately 7 fold
Cc1cc2nc3c(=O)n(CC(=O)NCCCN)c(=O)nc-3n(C[C@H](O)[C@H](O)[C@H](O)CO)c2cc1C [compound 1],Kd,RfBP [4],14500 nM
same,koff,RfBP [4],0.00149 s⁻¹
same,kon,RfBP [4],103 M⁻¹ s⁻¹
same,inhibition of RfBP adsorption to the surface,"RfBP [3]; RfBP 11.1 µM, ligand concentrations above ~500 µM",approximately 90%
